Several values for one entry are separate records, joined by “and”; a condition that tells them apart may be missing. Equal values may be shown once. Activity calls are given as the source filed them. No cut-off for these calls is given here.

For test [1], the system named is Rattus norvegicus. In words: Calcium mobilization in vitamin D deficient ip dosed Sprague-Dawley rat.
In test [2] the test system is Rattus norvegicus. In words: Calcium mobilization in vitamin D deficient ip dosed Sprague-Dawley rat bone. The class given is functional, organism-based. The procedure, abridged: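 Rats depleted of vitamin D and kept on 0.02% Ca diet; four consecutive daily ip doses in 0.1 mL 1,2-propanediol/ethanol (95:5). Serum drawn 24 h after last dose; calcium by atomic absorption with 0.1% lanthanum chloride; rise in serum calcium taken as bone calcium mobilization.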
Background: A change in cytosolic calcium serves as a functional read-out for many receptors and channels.

Test [3] deals with T1, Vitamin D3 receptor (Rattus norvegicus) (UniProt P13053).
T1 sequence (whole entry): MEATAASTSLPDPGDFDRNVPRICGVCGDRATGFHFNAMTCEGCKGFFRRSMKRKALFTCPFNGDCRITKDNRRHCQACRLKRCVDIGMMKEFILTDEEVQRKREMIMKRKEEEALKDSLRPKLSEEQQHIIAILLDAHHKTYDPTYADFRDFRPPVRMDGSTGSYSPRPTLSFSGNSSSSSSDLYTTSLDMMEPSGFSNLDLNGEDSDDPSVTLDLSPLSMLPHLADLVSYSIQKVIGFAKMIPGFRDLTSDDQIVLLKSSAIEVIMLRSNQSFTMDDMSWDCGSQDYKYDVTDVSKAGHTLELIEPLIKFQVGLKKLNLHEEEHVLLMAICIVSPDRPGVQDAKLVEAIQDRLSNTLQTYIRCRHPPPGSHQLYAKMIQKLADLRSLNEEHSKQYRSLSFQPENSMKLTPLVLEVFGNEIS
As to the kind of experiment: Induction of vitamin D mediated transactivation in rat ROS17/2.8 cell luciferase assay. The class given is functional. The procedure, abridged: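 ROS 17/2.8 cells stably carrying a 24-hydroxylase promoter-luciferase reporter were dosed over a concentration range. Luciferase was measured by luminometer 16 h later.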

The target of test [4] is T2, Vitamin D3 receptor (Homo sapiens) (UniProt P11473).
T2 sequence (whole entry): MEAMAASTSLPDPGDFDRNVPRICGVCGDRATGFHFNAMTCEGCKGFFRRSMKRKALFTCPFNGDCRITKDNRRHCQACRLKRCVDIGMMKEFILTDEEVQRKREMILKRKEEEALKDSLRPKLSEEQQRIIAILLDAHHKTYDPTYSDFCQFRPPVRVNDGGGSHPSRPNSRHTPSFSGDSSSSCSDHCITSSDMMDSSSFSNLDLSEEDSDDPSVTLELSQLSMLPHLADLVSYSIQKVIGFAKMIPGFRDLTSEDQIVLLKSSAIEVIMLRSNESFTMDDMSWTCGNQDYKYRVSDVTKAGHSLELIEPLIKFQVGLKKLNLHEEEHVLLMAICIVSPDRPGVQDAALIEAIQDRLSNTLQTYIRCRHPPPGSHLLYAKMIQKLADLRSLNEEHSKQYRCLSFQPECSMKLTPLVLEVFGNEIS
As to the kind of experiment: Induction of differentiation of human HL60 promyelocytes to monocytes. The class given is functional.

Another test relates to Mus musculus. In words: Increase of calcium level in po dosed CD1 mouse serum. The class given is functional, organism-based. The essentials:
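Female CD-1 mice, 6-7 weeks, on 0.47% Ca diet, acclimated 5-7 days. Single gastric gavage dose formulated in Neobee oil with 5% ethanol at 4 mL/kg. Serum calcium measured by atomic absorption at several timepoints after dosing, including day 3.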

`C[C@@H](CCCC(C)(C)O)C1CCC2/C(=C/C=C3C[C@@H](O)C(=CCCO)[C@H](O)C3)CCC[C@@]21C` (stereo partly drawn): the result in the test on Rattus norvegicus [1] and in the test on Rattus norvegicus [2] was Active. Moreover, the ED50 in test [3] amounted to 0.0065 nM.

In the case of `COCOCCC=C1[C@H](O)CC(=C/C=C2\CCC[C@@]3(C)C2CCC3[C@H](C)CCCC(C)(C)O)C[C@H]1O` (stereo partly drawn), the outcome with Rattus norvegicus [1], in the test with Mus musculus and in the test on Rattus norvegicus [2] was Active. Also, the ED50 was 4.7 nM in test [4] and 3.8 nM in test [3].

Take `C[C@H](CCCC(C)(C)O)C1CCC2/C(=C/C=C3C[C@@H](O)C(=CCCO)[C@H](O)C3)CCC[C@@]21C` (stereo partly drawn): the result in the test on Rattus norvegicus [1], with Mus musculus and in the test on Rattus norvegicus [2] was Active. For the same molecule, the ED50 in test [4] is 3 nM and 1.3 nM; in test [3], 0.042 nM.

The values are drawn from ChEMBL document CHEMBL1147668, “New 2-alkylidene 1alpha,25-dihydroxy-19-norvitamin D3 analogues of high intestinal activity: synthesis and biological evaluation of 2-(3'-alkoxypropylidene) and 2-(3'-hydroxypropylidene) derivatives” (J Med Chem, 2006).
